In ChEMBL document CHEMBL3352166, “Structure-guided design and development of novel benzimidazole class of compounds targeting DNA gyraseB enzyme of Staphylococcus aureus” (Bioorg Med Chem, 2014):
In brackets after ≈: the same amount, converted by molar mass.

Legend:
DNA gyrase subunit B = DNA gyrase subunit B (Staphylococcus aureus, UniProt P0A0K8); test: Inhibition of Staphylococcus aureus DNA gyrase B ATPase activity
DNA gyrase = DNA gyrase (Staphylococcus aureus, UniProt P0A0K8+P20831); test: Inhibition of Staphylococcus aureus DNA gyrase-mediated supercoiling of relaxed DNA using pBR 322 as substrate by agarose gel electrophoresis analysis; format: protein-complex assay
Sequence of DNA gyrase (P0A0K8 whole entry): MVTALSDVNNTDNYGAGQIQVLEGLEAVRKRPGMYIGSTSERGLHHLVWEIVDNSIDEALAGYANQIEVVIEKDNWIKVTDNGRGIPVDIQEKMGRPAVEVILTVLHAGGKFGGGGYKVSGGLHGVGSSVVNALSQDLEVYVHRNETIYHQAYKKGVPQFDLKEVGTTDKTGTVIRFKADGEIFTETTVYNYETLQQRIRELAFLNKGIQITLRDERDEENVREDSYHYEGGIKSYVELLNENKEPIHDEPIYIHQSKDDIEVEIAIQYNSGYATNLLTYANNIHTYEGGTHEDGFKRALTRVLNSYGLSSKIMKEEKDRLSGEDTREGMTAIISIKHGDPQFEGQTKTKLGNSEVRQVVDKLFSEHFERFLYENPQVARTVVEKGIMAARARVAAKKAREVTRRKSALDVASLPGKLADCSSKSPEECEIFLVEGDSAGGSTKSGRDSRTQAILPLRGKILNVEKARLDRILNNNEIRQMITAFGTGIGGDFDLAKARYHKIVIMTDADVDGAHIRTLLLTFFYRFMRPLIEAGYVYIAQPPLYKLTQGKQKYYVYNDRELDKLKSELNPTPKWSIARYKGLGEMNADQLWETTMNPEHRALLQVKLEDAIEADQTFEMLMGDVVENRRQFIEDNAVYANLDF
Sequence of DNA gyrase (P20831 whole entry): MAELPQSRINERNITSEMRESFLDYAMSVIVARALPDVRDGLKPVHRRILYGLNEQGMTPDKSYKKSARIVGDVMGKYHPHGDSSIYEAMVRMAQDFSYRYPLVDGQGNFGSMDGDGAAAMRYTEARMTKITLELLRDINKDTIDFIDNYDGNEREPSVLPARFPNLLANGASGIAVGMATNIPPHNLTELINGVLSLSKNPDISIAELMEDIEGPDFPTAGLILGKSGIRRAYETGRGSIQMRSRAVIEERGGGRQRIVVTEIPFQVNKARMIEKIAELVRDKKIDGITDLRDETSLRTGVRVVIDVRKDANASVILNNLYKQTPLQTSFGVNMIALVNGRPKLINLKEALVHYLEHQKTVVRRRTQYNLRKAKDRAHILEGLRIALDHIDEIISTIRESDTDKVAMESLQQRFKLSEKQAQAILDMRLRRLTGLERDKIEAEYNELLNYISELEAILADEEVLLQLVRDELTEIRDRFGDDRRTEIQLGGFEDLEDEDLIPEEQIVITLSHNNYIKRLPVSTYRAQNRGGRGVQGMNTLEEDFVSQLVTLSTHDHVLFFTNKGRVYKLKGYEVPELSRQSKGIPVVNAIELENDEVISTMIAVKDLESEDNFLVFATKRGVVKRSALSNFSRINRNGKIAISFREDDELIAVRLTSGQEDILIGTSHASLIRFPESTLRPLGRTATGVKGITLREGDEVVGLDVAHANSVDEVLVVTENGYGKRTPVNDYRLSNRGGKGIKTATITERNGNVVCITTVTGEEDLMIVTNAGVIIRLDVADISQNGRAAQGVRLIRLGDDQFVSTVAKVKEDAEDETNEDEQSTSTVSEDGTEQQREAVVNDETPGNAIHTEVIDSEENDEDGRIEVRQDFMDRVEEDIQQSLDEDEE

Staphylococcus aureus [1] = test: Antimicrobial activity against Staphylococcus aureus MTCC 3160 after 16 to 24 hrs by agar dilution method; format: functional
How it was run: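 MIC by agar dilution per CLSI on Mueller-Hinton agar. Overnight colonies were suspended to about 10^6 cfu/mL, and 1 mL was added to 19 mL medium. Compounds were made up in 0.9% saline and tested over about 10 doubling dilutions, 100 µM to 0.1 µM. Plates ran 16-20 h at 35 °C in ambient air. MIC was the lowest concentration preventing visible growth.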

Staphylococcus aureus [2] = test: Antimicrobial activity against methicillin-resistant Staphylococcus aureus MTCC 96 after 16 to 24 hrs by agar dilution method; format: functional
How it was run: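 Agar dilution per CLSI guidelines on Mueller-Hinton agar. Overnight colonies suspended to about 10^6 cfu/mL, and 1 mL added to 19 mL medium. Stocks in 0.9% saline, tested over about 10 doubling dilutions from 100 µM to 0.1 µM. Plates incubated at 35 °C in ambient air for 16-20 h. MIC taken as the lowest concentration preventing visible growth.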

[3] = Cytotoxicity against human HEK293 cells assessed as reduction in cell viability at 100 uM after 72 hrs by MTT assay; format: cell-based; conditions: read-out: INH
How it was run: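 HEK-293 cells were seeded at 5000 per well and left 24 h, then washed. They were exposed to 100 µM in RPMI + 5% FBS + 1% penicillin/streptomycin, with final DMSO ≤0.5%, for 72 h at 37 °C in 5% CO2. DMSO-treated cultures served as controls. Viability was read by MTT at 570 nm, in triplicate, as percentage inhibition.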

Staphylococcus aureus [4] = test: Inhibition of biofilm formation in methicillin-resistant Staphylococcus aureus MTCC 96 after 24 hr incubation by tissue culture plate method; conditions: MTCC 96, 24 h

Sequence of DNA gyrase subunit B (P0A0K8 whole entry): as the sequence (P0A0K8 whole entry) above

SMILES | IC50 (DNA gyrase subunit B) [µM] | IC50 (DNA gyrase) [µM] | MIC (Staphylococcus aureus [1]) [µM] | MIC (Staphylococcus aureus [2]) [µM] | cytotoxicity at 72 h, 100 µM [3] [%] | IC50 (Staphylococcus aureus [4]) [µM]
O=c1nc(/C=C/c2ccc(/C=C/c3cc(C(F)(F)F)[nH]c(=O)n3)cc2)cc(C(F)(F)F)[nH]1 | 42.2 | 24.9 |  |  |  | 
O=C(O)CCCC(=O)Nc1ccc(-c2nc3cc(Cl)ccc3[nH]2)cc1 | 9.85 | 9.13 | 34.9 (≈ 12.5 µg/mL) | 69.8 (≈ 25 µg/mL) | 45.5 | > 100
O=C(O)CCC(=O)Nc1ccc(-c2nc3cc(F)ccc3[nH]2)cc1 | 17.6 | 12 | 38.2 (≈ 12.5 µg/mL) | 38.2 (≈ 12.5 µg/mL) | 28.7 | 82.7
O=C(O)CC(=O)Nc1ccc(-c2nc3cccnc3[nH]2)cc1 | 21.8 | 8.9 | 42.2 (≈ 12.5 µg/mL) | 42.2 (≈ 12.5 µg/mL) | 27.2 | 71.9
O=C(O)CCC(=O)Nc1ccc(NC(=O)c2ccco2)cc1 | 12.9 | 3.13 |  |  |  | 
CCc1cc(=O)nc(SCC(=O)Nc2cccc(C(=O)O)c2)[nH]1 | 65 | > 50 |  |  |  | 
O=C(O)CCCCC(=O)Nc1ccc(-c2nc3ccccc3[nH]2)cc1 | 5.7 | 6.12 | 37 (≈ 12.5 µg/mL) | 37 (≈ 12.5 µg/mL) | 32.1 | 81.5
O=C(O)CCCC(=O)Nc1ccc(-c2nc3cccnc3[nH]2)cc1 | 18.5 | 6.98 | 38.5 (≈ 12.5 µg/mL) | 38.5 (≈ 12.5 µg/mL) | 33.8 | 88.1
O=C(O)CCC(=O)Nc1ccc(-c2nc3cc(Cl)ccc3[nH]2)cc1 | 11.2 | 9.8 | 36.4 (≈ 12.5 µg/mL) | 36.4 (≈ 12.5 µg/mL) | 31.7 | 53.2
O=C(O)CSCC(=O)Nc1ccc(-c2nc3cc([N+](=O)[O-])ccc3[nH]2)cc1 | 3.13 | 2.1 | 8.09 (≈ 3.12 µg/mL) | 17 (≈ 6.56 µg/mL) | 25.2 | 10.3
O=C(O)CC(=O)Nc1ccc(-c2nc3cc(F)ccc3[nH]2)cc1 | 13.4 | 16.3 | 79.8 (≈ 25 µg/mL) | 79.8 (≈ 25 µg/mL) | 18.1 | > 100
COc1ccc2[nH]c(-c3ccc(NC(=O)CC(=O)O)cc3)nc2c1 | 11.1 | 18.4 | 38.4 (≈ 12.5 µg/mL) | 76.8 (≈ 25 µg/mL) | 27.4 | > 100
COc1ccc2[nH]c(-c3ccc(NC(=O)CSCC(=O)O)cc3)nc2c1 | 9.31 | 16 | 67.3 (≈ 25 µg/mL) | 67.3 (≈ 25 µg/mL) | 22.6 | > 100
COC(=O)CCCC(=O)Nc1ccc(-c2nc3ccccc3[nH]2)cc1 | 36.3 | 25 | 148 (≈ 50 µg/mL) | 148 (≈ 50 µg/mL) | 9.7 | > 100
COc1ccc2[nH]c(-c3ccc(NC(=O)CCC(=O)O)cc3)nc2c1 | 13.4 | 11.3 | 73.7 (≈ 25 µg/mL) | 73.7 (≈ 25 µg/mL) | 26.7 | > 100
Cc1sc2nc(SCC(=O)Nc3ccc(Cl)c(C(=O)O)c3)nc(O)c2c1C | 77.3 | > 50 |  |  |  | 
COC(=O)CCCC(=O)Nc1ccc(-c2nc3cc(F)ccc3[nH]2)cc1 | 18.6 | 10.7 | 70.3 (≈ 25 µg/mL) | 32.2 (≈ 11.4 µg/mL) | 33.8 | 59.3
O=C(O)CCC(=O)Nc1ccc(-c2nc3cc([N+](=O)[O-])ccc3[nH]2)cc1 | 17.5 | 8.32 | 17 (≈ 6.01 µg/mL) | 17 (≈ 6.01 µg/mL) | 24.6 | 27.9

SMILES | IC50 (DNA gyrase subunit B) [µM] | IC50 (DNA gyrase) [µM] | MIC (Staphylococcus aureus [1]) [µM] | MIC (Staphylococcus aureus [2]) [µM] | cytotoxicity at 72 h, 100 µM [3] [%] | IC50 (Staphylococcus aureus [4]) [µM]
O=C(O)CC(=O)Nc1ccc(-c2nc3ccccc3[nH]2)cc1 | 6.91 | 6.12 | 42.3 (≈ 12.5 µg/mL) | 21.2 (≈ 6.25 µg/mL) | 7.2 | 47.8
COC(=O)CCCC(=O)Nc1ccc(-c2nc3cc(OC)ccc3[nH]2)cc1 | 21.3 | 12.5 | 68 (≈ 25 µg/mL) | 34 (≈ 12.5 µg/mL) | 50.5 | 63.9
O=C(O)CC(=O)Nc1ccc(-c2nc3cc(Cl)ccc3[nH]2)cc1 | 26.3 | 18.2 | 75.8 (≈ 25 µg/mL) | 75.8 (≈ 25 µg/mL) | 25.6 | > 100
O=C(O)CCC(=O)Nc1ccc(-c2nc3cccnc3[nH]2)cc1 | 9.23 | 3.13 | 20.1 (≈ 6.25 µg/mL) | 10.1 (≈ 3.12 µg/mL) | 31.1 | 29.4
CO[C@@H]1[C@@H](OC(N)=O)[C@@H](O)[C@H](Oc2ccc3c(O)c(NC(=O)c4ccc(O)c(CC=C(C)C)c4)c(=O)oc3c2C)OC1(C)C [NOVOBIOCIN] |  |  | 0.25 (≈ 0.153 µg/mL) |  |  | 
O=C(O)COCC(=O)Nc1ccc(-c2nc3cc([N+](=O)[O-])ccc3[nH]2)cc1 | 8.51 | 5.8 | 33.8 (≈ 12.5 µg/mL) | 47 (≈ 17.4 µg/mL) | 31.3 | 83.2
O=C(O)COCC(=O)Nc1ccc(-c2nc3cccnc3[nH]2)cc1 | 6.93 | 4.7 | 19.1 (≈ 6.25 µg/mL) | 38.3 (≈ 12.5 µg/mL) | 38.7 | 82.5
COc1ccc2[nH]c(-c3ccc(NC(=O)CCCCC(=O)O)cc3)nc2c1 | 22.9 | 12.5 | 68 (≈ 25 µg/mL) | 34.1 (≈ 12.5 µg/mL) | 29.4 | 71.1
COc1ccc2[nH]c(-c3ccc(NC(=O)COCC(=O)O)cc3)nc2c1 | 4.34 | 3.06 | 17.6 (≈ 6.25 µg/mL) | 17.6 (≈ 6.25 µg/mL) | 23.3 | 31.7
O=C(O)CSCC(=O)Nc1ccc(-c2nc3cc(Cl)ccc3[nH]2)cc1 | 13.8 | 12.1 | 4.15 (≈ 1.56 µg/mL) | 4.15 (≈ 1.56 µg/mL) | 23 | 9.72
Cc1sc2nc(SCC(=O)Nc3cccc(C(=O)O)c3)nc(O)c2c1C | 17.3 | 8.22 |  |  |  | 
Cc1cc2ncn(CC(O)COc3cccc(C(=O)O)c3)c2cc1C (configuration not stated) | 12.9 | 3.13 |  |  |  | 
CNc1cc(CCNC(=O)c2ccc3oc(O)nc3c2)nc(-c2ccncc2)n1 | 92.1 | > 50 |  |  |  | 
O=C(O)c1cn(C2CC2)c2cc(N3CCNCC3)c(F)cc2c1=O [CIPROFLOXACIN] |  |  |  |  |  | 16.9
CC(Cc1c[nH]c2ccccc12)NC(=O)CSS(=O)(=O)O (configuration not stated) | 89.9 | > 50 |  |  |  | 
O=C(O)CCCC(=O)Nc1ccc(-c2nc3ccccc3[nH]2)cc1 | 12.6 | 2.9 |  |  |  | 
CC(=O)Nc1ccc(OCC[n+]2ccc(CCS(=O)(=O)[O-])cc2)cc1 | 77.1 | 45.1 |  |  |  | 
CCOc1cc(/C=C(\C#N)c2nc3ccc(C)cc3[nH]2)ccc1OCC(=O)O | 82.1 | > 50 |  |  |  | 
